According to ChEMBL document CHEMBL5321214, “Targeting the multifaceted neurotoxicity of Alzheimer's disease by tailored functionalisation of the curcumin scaffold” (Eur J Med Chem, 2023):
The source made the active and inactive calls.

How the values were obtained:
Microglia [1] = assay: Antiinflammatory activity against Sprague-Dawley rat microglial cells assessed as inhibition of LPS-induced TNF-alpha production at 1 to 20 uM pretreated with compound for 1 hr followed by LPS stimulation for 24 hrs by ELISA; assay type: functional, cell-based; conditions: dose 1-20 µM, time 25.0 hrs
In short: (§1)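 Primary cortical rat microglia in DMSO (≤0.1%) or vehicle for 1 h, then 100 ng/mL LPS for 24 h. TNF-α and IL-1β in culture medium by ELISA against standard curves (pg/mL), expressed as % of LPS-stimulated cultures. Mean ± SEM of 3 independent experiments; one-way ANOVA, Holm-Sidak test.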

Microglia [2] = assay: Antiinflammatory activity against Sprague-Dawley rat microglial cells assessed as inhibition of LPS-induced IL-1 beta production at 1 to 20 uM pretreated with compound for 1 hr followed by LPS stimulation for 24 hrs by ELISA; assay type: functional, cell-based; conditions: dose 1-20 µM, time 25.0 hrs; in short: as §1
[3] = biological target: Amyloid-beta precursor protein (Homo sapiens) (UniProt P05067); assay: Anti-oligomeric activity against Abeta42 (unknown origin) assessed as depletion of the formation of toxic HMW Abeta42 oligomers at 5 uM measured at day 7 from sample solubilization by capillary electrophoresis assay; conditions: time 7.0 day
Amyloid-beta precursor protein (Homo sapiens), sequence (P05067 whole entry): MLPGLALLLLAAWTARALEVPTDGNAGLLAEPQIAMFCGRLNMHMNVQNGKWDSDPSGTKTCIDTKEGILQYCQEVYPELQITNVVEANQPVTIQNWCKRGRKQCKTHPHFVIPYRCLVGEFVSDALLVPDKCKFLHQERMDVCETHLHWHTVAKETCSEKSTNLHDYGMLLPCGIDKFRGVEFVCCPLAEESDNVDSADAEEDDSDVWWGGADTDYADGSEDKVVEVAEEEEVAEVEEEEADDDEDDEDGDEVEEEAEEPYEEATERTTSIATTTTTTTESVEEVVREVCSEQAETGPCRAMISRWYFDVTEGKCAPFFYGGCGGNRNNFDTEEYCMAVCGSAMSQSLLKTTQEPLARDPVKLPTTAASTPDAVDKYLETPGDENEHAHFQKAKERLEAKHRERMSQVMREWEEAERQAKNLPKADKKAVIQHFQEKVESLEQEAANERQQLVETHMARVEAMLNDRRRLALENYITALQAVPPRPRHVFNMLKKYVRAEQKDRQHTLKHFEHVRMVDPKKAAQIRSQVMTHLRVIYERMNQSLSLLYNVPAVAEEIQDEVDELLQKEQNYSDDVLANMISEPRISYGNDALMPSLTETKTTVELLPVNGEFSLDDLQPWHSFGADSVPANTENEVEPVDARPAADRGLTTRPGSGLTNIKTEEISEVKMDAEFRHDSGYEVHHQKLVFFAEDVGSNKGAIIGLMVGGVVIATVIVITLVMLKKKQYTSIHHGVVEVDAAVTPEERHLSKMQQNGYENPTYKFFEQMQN
In short: (§2)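 Aβ42 stock diluted to 221 μM in 20 mM sodium phosphate pH 7.4 containing compound (ethanol stocks 1.53 mM). Capillary electrophoresis: BGE 80 mM sodium phosphate pH 7.4, 30 mbar × 3 s hydrodynamic injection, +12 kV, 25 °C, 200 nm detection. Oligomers assigned by effective mobility; HMW oligomer peak quantified semiquantitatively as normalised area %.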

[4] = Effect on TNF-alpha release in Sprague-Dawley rat microglial cells at 20 uM by ELISA; assay type: toxicity, cell-based; conditions: microglia; in short: as §1
Microglia [5] = assay: Antiinflammatory activity against Sprague-Dawley rat microglial cells assessed as downregulation of NLRP3 mRNA expression at 10 uM pretreated with compound for 1 hr followed by LPS stimulation for 6 hrs by real-time PCR analysis; assay type: functional, cell-based; conditions: time 7.0 hrs
In short: (§3)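 Primary cortical microglia (postnatal day 1 rat pups, shaken off mixed glial cultures, ~97% Iba1-positive). Compound (DMSO ≤0.1%) for 1 h, then 100 ng/mL ultra-pure E. coli LPS for 6 h. QIAzol RNA extraction, SuperScript IV reverse transcription, real-time PCR. Mean ± SEM, n = 3 in triplicate; one-way ANOVA, Holm-Sidak test.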

SH-SY5Y [6] = assay: Cytotoxicity against human SH-SY5Y cells assessed as effect on cell viability at 1.25 to 40 uM incubated for 24 hrs by MTT assay; assay type: toxicity, cell-based; conditions: dose 1.25-40 µM
In short: (§4)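 SH-SY5Y, 2×10^4 cells/well, grown 24 h then exposed 24 h (1.25–40 μM) at 37 °C, 5% CO2. MTT 0.5 mg/mL in HBSS for 2 h, washed, formazan dissolved in isopropanol, read at 570 nm (reference 690 nm).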

SH-SY5Y [7] = assay: Antioxidant activity in human SH-SY5Y cells assessed as reduction in intracellular ROS formation at 2.5 uM incubated for 24 hrs followed by incubation with t-BuOOH for 30 mins by H2DCF-DA staining based fluorescence analysis; assay type: functional; conditions: time 24.5 hrs
In short: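 SH-SY5Y (2×10^4 cells/well) exposed to 2.5 μM for 24 h, loaded with H2DCF-DA 30 min at room temperature, probe removed, then challenged with 50 μM t-BuOOH 30 min at room temperature. Fluorescence ex 485/em 535 nm, expressed as % ROS increase. Three independent experiments; one-way ANOVA with Dunnett's test.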

Microglia [8] = assay: Antiinflammatory activity against Sprague-Dawley rat microglial cells assessed as downregulation of TNF-alpha mRNA expression at 10 uM pretreated with compound for 1 hr followed by LPS stimulation for 6 hrs by real-time PCR analysis; assay type: functional, cell-based; conditions: time 7.0 hrs; in short: as §3
[9] = biological target: Keap1/Nrf2 (Homo sapiens) (UniProt Q16236+Q14145); assay: Activation of Keap1/Nrf2 in human SH-SY5Y cells assessed as Nrf2 nuclear translocation by measuring increase in nuclear to cytosolic Nrf2 ratio at 2.5 uM incubated for 3 hrs by western blot analysis; assay type: cell-based
Keap1/Nrf2 (Homo sapiens), sequence (Q14145 whole entry, looked up): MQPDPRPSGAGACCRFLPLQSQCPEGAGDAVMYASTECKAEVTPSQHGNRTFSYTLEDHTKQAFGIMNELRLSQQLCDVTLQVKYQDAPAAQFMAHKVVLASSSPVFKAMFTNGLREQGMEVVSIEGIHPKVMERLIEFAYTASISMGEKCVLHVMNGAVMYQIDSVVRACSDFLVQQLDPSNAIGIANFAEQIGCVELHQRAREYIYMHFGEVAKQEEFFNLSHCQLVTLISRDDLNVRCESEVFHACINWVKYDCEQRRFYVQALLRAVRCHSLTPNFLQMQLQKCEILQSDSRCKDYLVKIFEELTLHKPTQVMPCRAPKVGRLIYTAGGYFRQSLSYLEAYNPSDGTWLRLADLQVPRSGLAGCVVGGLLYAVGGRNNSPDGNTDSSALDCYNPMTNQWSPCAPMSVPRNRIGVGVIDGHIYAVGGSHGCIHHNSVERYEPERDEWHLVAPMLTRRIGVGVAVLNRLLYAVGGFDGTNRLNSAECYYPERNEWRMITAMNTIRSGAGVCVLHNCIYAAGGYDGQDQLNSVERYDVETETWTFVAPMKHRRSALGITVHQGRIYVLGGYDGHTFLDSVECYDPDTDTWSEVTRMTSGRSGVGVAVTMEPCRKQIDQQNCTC
Keap1/Nrf2 (Homo sapiens), sequence (Q16236 whole entry, looked up): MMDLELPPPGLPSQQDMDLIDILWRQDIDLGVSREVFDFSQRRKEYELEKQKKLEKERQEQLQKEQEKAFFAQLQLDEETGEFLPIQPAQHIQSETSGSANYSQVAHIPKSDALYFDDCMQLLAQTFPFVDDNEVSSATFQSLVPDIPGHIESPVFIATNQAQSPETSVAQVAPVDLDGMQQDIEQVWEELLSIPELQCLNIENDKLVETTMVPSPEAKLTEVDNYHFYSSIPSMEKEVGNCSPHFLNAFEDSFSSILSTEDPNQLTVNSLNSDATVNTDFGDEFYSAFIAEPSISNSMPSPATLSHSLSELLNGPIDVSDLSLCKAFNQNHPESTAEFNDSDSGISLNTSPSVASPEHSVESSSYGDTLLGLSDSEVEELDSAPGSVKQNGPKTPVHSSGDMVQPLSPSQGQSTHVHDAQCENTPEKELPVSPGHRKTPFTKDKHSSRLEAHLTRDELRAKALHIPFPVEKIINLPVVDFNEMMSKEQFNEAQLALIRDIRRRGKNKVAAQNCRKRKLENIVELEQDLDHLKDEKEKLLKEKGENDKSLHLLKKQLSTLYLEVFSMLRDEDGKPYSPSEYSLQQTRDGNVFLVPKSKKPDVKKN
In short: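 SH-SY5Y seeded 2×10^6 cells/dish, grown 24 h, then exposed 3 h at 37 °C, 5% CO2. Nuclear and cytosolic fractions immunoblotted for Nrf2, membranes stripped and reprobed for β-actin and lamin B1 as loading references. Mean ± SEM of three independent experiments; one-way ANOVA with Dunnett's test.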

SH-SY5Y [10] = assay: Antioxidant activity in human SH-SY5Y cells assessed as increase in intracellular GSH level at 2.5 uM incubated for 24 hrs by […] fluorescence analysis; assay type: functional
In short: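 SH-SY5Y (2×10^4 cells/well) grown 24 h, then exposed to 2.5 μM for 24 h at 37 °C. Fluorescent probe added 30 min at 37 °C; read at ex 355/em 460 nm. GSH (μM) from a GSH standard curve. Mean ± SEM of three experiments; one-way ANOVA with Dunnett's test.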

[11] = Effect on IL-1 beta release in Sprague-Dawley rat microglial cells at 20 uM by ELISA; assay type: toxicity, cell-based; conditions: microglia; in short: as §1
Microglia [12] = assay: Antiinflammatory activity against Sprague-Dawley rat microglial cells assessed as downregulation of IL-1 beta mRNA expression at 10 uM pretreated with compound for 1 hr followed by LPS stimulation for 6 hrs by real-time PCR analysis; assay type: functional, cell-based; conditions: time 7.0 hrs; in short: as §3
Microglia [13] = assay: Cytotoxicity against Sprague-Dawley rat microglial cells assessed as effect on cell viability at 1 to 20 uM incubated for 24 hrs by MTT assay; assay type: toxicity, cell-based; conditions: dose 1-20 µM
In short: (§5)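 Primary rat microglia, 6×10^4 cells/well, switched to serum-free medium 1 h before 24 h exposure (1–20 μM, DMSO ≤0.1%). MTT 0.18 mg/mL for 4 h at 37 °C, formazan dissolved in DMSO, absorbance 570 nm (reference 630 nm). Vehicle-treated cells = 100% viability.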

[14] = Effect on TNF-alpha release in Sprague-Dawley rat microglial cells at 5 uM by ELISA; assay type: toxicity, cell-based; conditions: microglia; in short: as §1
[15] = Toxicity against Drosophila W1118 assessed as proportion of eclosed-flies at 20 uM measured after 72 hrs
[16] = Effect on IL-1 beta release in Sprague-Dawley rat microglial cells at 5 uM by ELISA; assay type: toxicity, cell-based; conditions: microglia; in short: as §1
Microglia [17] = assay: Cytotoxicity against Sprague-Dawley rat microglial cells assessed as decrease in cell viability at 10 uM incubated for 24 hrs by MTT assay; assay type: toxicity, cell-based; in short: as §5
[18] = Toxicity against Drosophila W1118 assessed as minimum toxic concentration by measuring eclosion rate measured for 72 hrs
Drosophila [19] = assay: Downregulation of SOD1 transcript expression in Spastin Drosophila (Tubulin/Gal4 RNAi DSpast) neurodegenerative model at 10 uM flies raised in compound-enriched food by real-time PCR analysis; assay type: functional
In short: (§6)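 Total RNA from 5 third-instar Spastin-RNAi larvae raised on standard or compound-enriched food; Tubulin-Gal4/+ as control line. One-step SYBR RT-qPCR normalised to Rp49 by the 2^−ΔΔCt method. n = 3 experiments; one-way ANOVA, Tukey's test.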

[20] = biological target: Amyloid-beta precursor protein (Homo sapiens) (UniProt P05067); assay: Anti-oligomeric activity against Abeta42 (unknown origin) assessed as depletion of the formation of toxic HMW Abeta42 oligomers at 1 uM measured at day 7 to 10 from sample solubilization by capillary electrophoresis assay; conditions: time 7-10 day; in short: as §2
[21] = Toxicity against Drosophila W1118 assessed as proportion of eclosed-flies at 30 uM measured after 72 hrs
Drosophila [22] = assay: Downregulation of Nrf2 transcript expression in Spastin Drosophila (Tubulin/Gal4 RNAi DSpast) neurodegenerative model at 10 uM flies raised in compound-enriched food by real-time PCR analysis; assay type: functional; in short: as §6
[23] = Toxicity against Drosophila W1118 assessed as proportion of eclosed-flies at 10 uM measured after 72 hrs
[24] = Toxicity against Drosophila W1118 assessed as proportion of eclosed-flies at 1 uM measured after 72 hrs
Drosophila [25] = assay: Antioxidant activity in Spastin Drosophila (Tubulin/Gal4 RNAi DSpast) neurodegenerative model assessed as decrease in intracelluar ROS level in brain at 10 uM flies raised in compound-enriched food by DHE staining based fluorescence analysis; assay type: functional, organism-based
In short: (§7)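 Spastin-RNAi (Tubulin-Gal4 cross, 28 °C) third-instar larvae raised on compound-enriched food, dissected in HL3, stained 30 min with 30 μM DHE, fixed in 4% PFA, DAPI counterstained. Confocal imaging (DHE 580–630 nm); two 2500 μm² ROIs per muscle or two 1900 μm² ROIs per brain, 10–15 larvae per group; DHE/DAPI ratio.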

Drosophila [26] = assay: Antioxidant activity in Spastin Drosophila (Tubulin/Gal4 RNAi DSpast) neurodegenerative model assessed as decrease in intracelluar ROS level in A2 muscle at 10 uM flies raised in compound-enriched food by DHE staining based fluorescence analysis; assay type: functional, organism-based; in short: as §7
Microglia [27] = assay: Antiinflammatory activity against Sprague-Dawley rat microglial cells assessed as downregulation of IL-1 beta mRNA expression at 5 uM pretreated with compound for 1 hr followed by LPS stimulation for 6 hrs by real-time PCR analysis; assay type: functional, cell-based; conditions: time 7.0 hrs; in short: as §3
[28] = Toxicity against Drosophila W1118 assessed as proportion of eclosed-flies at 50 uM measured after 72 hrs
Drosophila [29] = assay: Effect on CAT transcript expression in Spastin Drosophila (Tubulin/Gal4 RNAi DSpast) neurodegenerative model at 10 uM flies raised in compound-enriched food by real-time PCR analysis; assay type: functional; in short: as §6
Microglia [30] = assay: Antiinflammatory activity against Sprague-Dawley rat microglial cells assessed as inhibition of LPS-induced TNF-alpha production at 1 to 5 uM pretreated with compound for 1 hr followed by LPS stimulation for 24 hrs by ELISA; assay type: functional, cell-based; conditions: dose 1-5 µM, time 25.0 hrs; in short: as §1
SH-SY5Y [31] = assay: Cytotoxicity against human SH-SY5Y cells assessed as decrease in cell viability at >5 uM incubated for 24 hrs by MTT assay; assay type: toxicity, cell-based; in short: as §4
Microglia [32] = assay: Antiinflammatory activity against Sprague-Dawley rat microglial cells assessed as downregulation of TNF-alpha mRNA expression at 5 uM pretreated with compound for 1 hr followed by LPS stimulation for 6 hrs by real-time PCR analysis; assay type: functional, cell-based; conditions: time 7.0 hrs; in short: as §3
Microglia [33] = assay: Antiinflammatory activity against Sprague-Dawley rat microglial cells assessed as inhibition of LPS-induced IL-1 beta production at 1 to 5 uM pretreated with compound for 1 hr followed by LPS stimulation for 24 hrs by ELISA; assay type: functional, cell-based; conditions: dose 1-5 µM, time 25.0 hrs; in short: as §1
Microglia [34] = assay: Antiinflammatory activity against Sprague-Dawley rat microglial cells assessed as downregulation of NLRP3 mRNA expression at 5 uM pretreated with compound for 1 hr followed by LPS stimulation for 6 hrs by real-time PCR analysis; assay type: functional, cell-based; conditions: time 7.0 hrs; in short: as §3

CCOC(=O)C/C(C(=O)/C=C/c1ccc(OC)cc1)=C(O)\C=C\c1ccc(OC)cc1
inactive: Activity [3] | Activity [9]
active: Activity (Microglia [1]) | Activity (Microglia [2]) | Activity (Microglia [5]) | Activity (Microglia [8]) | Activity (SH-SY5Y [10]) | Activity (Microglia [12])
38%: inhibition at 2.5 µM (SH-SY5Y [7])
Non-Toxic: Activity [4] | Activity (SH-SY5Y [6]) | Activity [11] | Activity (Microglia [13])

CCOC(=O)Cn1cc(C/C(C(=O)/C=C/c2ccc(OC)cc2)=C(O)\C=C\c2ccc(OC)cc2)nn1
Toxic: Activity (Microglia [17]) | Activity (SH-SY5Y [31])
94.732%: Activity [23]
10 µM: MTC [18]
81.642%: Activity [21]
94.037%: Activity [24]
28%: inhibition at 2.5 µM (SH-SY5Y [7])
active: Activity [3] | inhibition (Drosophila [19]) | Activity [20] | inhibition (Drosophila [22]) | Activity (Drosophila [25]) | Activity (Drosophila [26]) | Activity (Microglia [27]) | Activity ([9]; filed as activator) | Activity (Microglia [30]) | Activity (SH-SY5Y [10]) | Activity (Microglia [32]) | Activity (Microglia [33]) | Activity (Microglia [34])
83.806%: Activity [15]
Non-Toxic: Activity [14] | Activity [16]
inactive: Activity (Drosophila [29])
68.373%: Activity [28]

COc1ccc(/C=C/C(=O)/C=C(O)/C=C/c2ccc(OC)cc2)cc1
Non-Toxic: Activity [4] | Activity (SH-SY5Y [6]) | Activity [11] | Activity (Microglia [13])
inactive: Activity (Microglia [1]) | Activity (Microglia [2]) | Activity [3] | Activity (Microglia [5]) | Activity (SH-SY5Y [7]) | Activity (Microglia [8]) | Activity [9] | Activity (SH-SY5Y [10]) | Activity (Microglia [12])
